Experiment [1] deals with T1, von Hippel-Lindau disease tumor suppressor/Receptor-interacting serine/threonine-protein kinase 1 (Homo sapiens, UniProt Q13546+P40337). The experiment can be described thus: PROTAC activity at VHL/wild type nLuc-fused N-terminal RIPK1 kinase domain (unknown origin) expressed in HEK293T cells assessed as induction of protein degradation measured after 24 hrs in presence of furimazine substrate by Nano-Glo luciferase based luminescence analysis relative to control. The class given is cell-based. The essentials:
(§1)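 HEK293T cells transiently transfected with nLuc (WT or K0)-RIPK1 kinase domain (1-324) through a 24-residue linker, expressed 24–36 h. Replated at 20,000 cells/well in Opti-MEM with 4% FBS. Treated 24 h with 1.6–1,000 nM (5-fold, 1% DMSO). Medium removed, Nano-Glo substrate 1:100 in PBS added, live-cell luminescence read. Three-parameter inhibitor fit; at least two biological batches.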
Target sequence in this assay (P40337 whole entry, looked up, the tested form may be a part): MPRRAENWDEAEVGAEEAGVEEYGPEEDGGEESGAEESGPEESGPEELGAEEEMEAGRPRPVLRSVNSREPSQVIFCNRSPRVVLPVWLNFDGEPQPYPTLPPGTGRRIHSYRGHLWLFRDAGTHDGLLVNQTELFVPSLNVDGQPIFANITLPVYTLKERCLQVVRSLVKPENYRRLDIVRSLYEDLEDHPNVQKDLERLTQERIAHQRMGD
Target sequence in this assay (Q13546 whole entry, looked up, the tested form may be a part): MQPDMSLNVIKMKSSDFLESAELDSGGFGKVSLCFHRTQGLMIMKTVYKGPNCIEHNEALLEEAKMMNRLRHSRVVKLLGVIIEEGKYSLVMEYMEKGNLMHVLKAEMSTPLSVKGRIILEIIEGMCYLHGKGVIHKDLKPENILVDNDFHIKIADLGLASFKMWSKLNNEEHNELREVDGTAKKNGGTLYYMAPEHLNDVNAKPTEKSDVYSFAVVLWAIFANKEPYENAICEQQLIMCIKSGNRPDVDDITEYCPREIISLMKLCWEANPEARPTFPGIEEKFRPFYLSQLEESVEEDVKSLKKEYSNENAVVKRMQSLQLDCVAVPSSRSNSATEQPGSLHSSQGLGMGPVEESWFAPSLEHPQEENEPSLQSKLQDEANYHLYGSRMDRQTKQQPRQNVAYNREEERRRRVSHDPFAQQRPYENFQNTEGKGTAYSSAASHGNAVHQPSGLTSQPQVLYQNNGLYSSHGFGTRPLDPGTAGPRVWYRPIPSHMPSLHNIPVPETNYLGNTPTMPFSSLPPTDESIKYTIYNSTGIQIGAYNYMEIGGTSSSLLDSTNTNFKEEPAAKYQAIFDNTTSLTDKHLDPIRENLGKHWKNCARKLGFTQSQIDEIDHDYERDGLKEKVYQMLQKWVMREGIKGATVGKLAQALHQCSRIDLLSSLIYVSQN

For experiment [2], the target named is T1, von Hippel-Lindau disease tumor suppressor/Receptor-interacting serine/threonine-protein kinase 1. The experiment can be described thus: PROTAC activity at VHL/wild type nLuc-fused N-terminal RIPK1 kinase domain (unknown origin) expressed in HEK293T cells assessed as induction of protein degradation at 1.6 to 1000 nM measured after 24 hrs by immunoblot analysis. The format is cell-based. Particulars: dose 1.6-1000 nM. The essentials:
(§2)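 HEK293T cells transfected with nLuc (WT or K0)-RIPK1 kinase domain, plated in 12-well plates and treated 24 h. Lysed in RIPA with protease/phosphatase inhibitors and benzonase. 20 µg protein run on SDS-PAGE and transferred to PVDF. Probed overnight at 4 °C with anti-RIPK1 (1:1000) and β-actin (1:4000), then HRP secondary and ECL.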
In general terms: In western blotting, separated proteins are transferred to a membrane and probed.
Target sequence in this assay (P40337 whole entry, looked up, the tested form may be a part): as the sequence (P40337 whole entry, looked up, the tested form may be a part) above
Target sequence in this assay (Q13546 whole entry, looked up, the tested form may be a part): as the sequence (Q13546 whole entry, looked up, the tested form may be a part) above

Experiment [3] shares this target. The experiment can be described thus: PROTAC activity at VHL/nLucK0-fused N-terminal RIPK1 kinase domain (unknown origin) expressed in HEK293T cells assessed as induction of protein degradation at 1.6 to 1000 nM measured after 24 hrs by immunoblot analysis. The format is cell-based. Particulars: dose 1.6-1000 nM. The essentials: as §2
Target sequence in this assay (P40337 whole entry, looked up, the tested form may be a part): as the sequence (P40337 whole entry, looked up, the tested form may be a part) above
Target sequence in this assay (Q13546 whole entry, looked up, the tested form may be a part): as the sequence (Q13546 whole entry, looked up, the tested form may be a part) above
The nature of experiment [4]: Binding affinity to His-tagged LgBiT (unknown origin) incubated for 30 mins by Nano-Glo luciferase based luminescence analysis. Further details: species or system Homo sapiens. The essentials: (§3)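 Equilibrated 30 min at room temperature, then Nano-Glo substrate was added and luminescence read. EC50 from a three-parameter agonist fit; at least 3 technical replicates.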

Experiment [5] is described as follows: Binding affinity to LgBiT (unknown origin) incubated for 30 mins by Nano-Glo luciferase based luminescence analysis. Set-up: species or system Homo sapiens. The essentials:
as §3

The nature of experiment [6]: Binding affinity to His-tagged LgBiT (unknown origin) incubated for 30 mins measured after subtracting LgBiT signal in presence of PBS by Nano-Glo luciferase based luminescence analysis. Further details: species or system Homo sapiens. The essentials: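 Incubated 30 min, then Nano-Glo substrate was added and luminescence read. The LgBiT-only (PBS) baseline was subtracted before the three-parameter agonist fit.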

Experiment [7] can be described thus: Binding affinity to His-tagged LgBiT (unknown origin) immobilized on chip surface with surface density of 3000 pg/mm2 by grating-coupled interferometry. Further details: species or system Homo sapiens. The essentials: (§4)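 His-LgBiT, purified in-house from E. coli BL21(DE3), captured at 50 µg/mL in PBS on a Ni-charged PCP-NTA chip. Two flow channels reached 3000 and 1000 pg/mm2. Kinetics were run in 0.01 M HEPES, 0.15 M NaCl, 0.05% P20, pH 7.4. kon and koff came from a global association-then-dissociation fit.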

Experiment [8] is filed under the species Homo sapiens. The experiment can be described thus: Binding affinity to His-tagged LgBiT (unknown origin) assessed as on-rate constant protein immobilized on chip surface with surface density of 3000 pg/mm2 by grating-coupled interferometry. An outline of the steps: as §4
For experiment [9], the species on record is Homo sapiens. The experiment can be described thus: Binding affinity to His-tagged LgBiT (unknown origin) assessed as off-rate constant protein immobilized on chip surface with surface density of 3000 pg/mm2 by grating-coupled interferometry. The essentials:
as §4

Experiment [10] in a line: Binding affinity to His-tagged LgBiT (unknown origin) immobilized on chip surface with surface density of 1000 pg/mm2 by grating-coupled interferometry. Further details: species or system Homo sapiens. The essentials: as §4
Experiment [11] is filed under the species Homo sapiens. The experiment can be described thus: Binding affinity to His-tagged LgBiT (unknown origin) assessed as on-rate constant protein immobilized on chip surface with surface density of 1000 pg/mm2 by grating-coupled interferometry. An outline of the steps:
as §4

The species named for experiment [12] is Homo sapiens. The experiment can be described thus: Binding affinity to His-tagged LgBiT (unknown origin) assessed as off-rate constant protein immobilized on chip surface with surface density of 1000 pg/mm2 by grating-coupled interferometry. The essentials:
as §4

Experiment [13] addresses T1, von Hippel-Lindau disease tumor suppressor/Receptor-interacting serine/threonine-protein kinase 1. The experiment can be described thus: PROTAC activity at VHL/wild type nLuc-fused N-terminal RIPK1 kinase domain (unknown origin) expressed in HEK293T cells assessed as induction of protein degradation measured after 24 hrs in presence of furimazine substrate by Nano-Glo luciferase based luminescence analysis. The format is cell-based. The essentials: as §1
Target sequence in this assay (Q13546 whole entry, the tested form may be a part): as the sequence (Q13546 whole entry, looked up, the tested form may be a part) above
Target sequence in this assay (P40337 whole entry, the tested form may be a part): as the sequence (P40337 whole entry, looked up, the tested form may be a part) above

For experiment [14] the target is unchanged. The experiment can be described thus: PROTAC activity at VHL/nLucK0-fused N-terminal RIPK1 kinase domain (unknown origin) expressed in HEK293T cells assessed as induction of protein degradation measured after 24 hrs in presence of furimazine substrate by Nano-Glo luciferase based luminescence analysis. The format is cell-based. An outline of the steps: as §1
Target sequence in this assay (Q13546 whole entry, the tested form may be a part): as the sequence (Q13546 whole entry, looked up, the tested form may be a part) above
Target sequence in this assay (P40337 whole entry, the tested form may be a part): as the sequence (P40337 whole entry, looked up, the tested form may be a part) above

From ChEMBL document CHEMBL5608231, “Lysineless HiBiT and NanoLuc Tagging Systems as Alternative Tools for Monitoring Targeted Protein Degradation” (ACS Med Chem Lett, 2024) come the findings set out here.

Calls of active or inactive are those of the source. The calls are words filed in the database; no cut-off is given here. Residues, ends and D or L forms follow the SMILES beside them.

As to `Cc1ncsc1-c1ccc([C@H](C)NC(=O)[C@@H]2C[C@@H](O)CN2C(=O)[C@@H](NC(=O)CCCCCCCCCCC(=O)NCCCn2cc(-c3ccc4c(c3)CCN4C(=O)Cc3cccc(OC(F)(F)F)c3)c3c(N)ncnc32)C(C)(C)C)cc1`, the %max in [1] worked out at 91.5%. Besides, the result in experiment [2] and in experiment [3] was Active.

For the molecule `CC[C@H](C)[C@H](NC(=O)[C@H](CCCNC(=N)N)NC(=O)[C@H](CCCNC(=N)N)NC(=O)[C@H](Cc1ccccc1)NC(=O)[C@H](CC(C)C)NC(=O)[C@H](CCCNC(=N)N)NC(=O)[C@H](Cc1c[nH]c2ccccc12)NC(=O)CNC(=O)[C@H](CO)NC(=O)[C@@H](N)C(C)C)C(=O)N[C@@H](CO)C(=O)O` (H-VSGWRLFRRIS-OH), the concentration for a half-maximal effect (EC50) (in general, the concentration that produces a half-maximal response) in [4] turned out to be 8.7 nM; in experiment [5], 6.2 nM; in [6], 16 nM. Besides, the Kd (commonly the equilibrium constant for the complex coming apart) stood at 1.8 nM in [7] and 0.7 nM in experiment [10]. Besides, the K in the experiment filed under Homo sapiens [8] is 3.6 10^5/M/s; in the experiment filed under Homo sapiens [9], 6.7 10^-3/s; in the experiment filed under Homo sapiens [11], 7.7 10^5/M/s; in the experiment listed under Homo sapiens [12], 5 10^-4/s.

For `CC[C@H](C)[C@H](NC(=O)[C@H](CCCCN)NC(=O)[C@H](CCCCN)NC(=O)[C@H](Cc1ccccc1)NC(=O)[C@H](CC(C)C)NC(=O)[C@H](CCCNC(=N)N)NC(=O)[C@H](Cc1c[nH]c2ccccc12)NC(=O)CNC(=O)[C@H](CO)NC(=O)[C@@H](N)C(C)C)C(=O)N[C@@H](CO)C(=O)O`, the EC50 in experiment [6] was found to be 24 nM. The K in the experiment listed under Homo sapiens [8] was 3 10^5/M/s; in the experiment listed under Homo sapiens [9], 1.4 10^-3/s; in the experiment listed under Homo sapiens [11] it was 7.5 10^5/M/s; in the experiment listed under Homo sapiens [12], 1.3 10^-3/s.

Consider `Cc1ncsc1-c1ccc([C@H](C)NC(=O)[C@H]2C[C@H](O)CN2C(=O)[C@@H](NC(=O)CCCCCCCCCCC(=O)NCCCn2cc(-c3ccc4c(c3)CCN4C(=O)Cc3cccc(OC(F)(F)F)c3)c3c(N)ncnc32)C(C)(C)C)cc1`, for which the DC50 result in [13] and in experiment [14] was “Not Active” throughout.
